{"source": "paper PMC11245987", "about": "(Computational and Structural Biotechnology Journal, 2024)", "key": {"CTSL [1]": {"target": "T1, CTSL (Homo sapiens, UniProt P07711)", "T1 sequence (P07711 114-288 limits assumed)": "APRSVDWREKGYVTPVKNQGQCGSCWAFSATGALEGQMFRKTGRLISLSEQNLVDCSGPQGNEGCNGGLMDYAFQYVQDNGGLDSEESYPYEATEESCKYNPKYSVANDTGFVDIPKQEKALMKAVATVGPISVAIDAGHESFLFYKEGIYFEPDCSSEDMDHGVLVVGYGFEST", "T1 sequence (P07711 292-333 limits assumed)": "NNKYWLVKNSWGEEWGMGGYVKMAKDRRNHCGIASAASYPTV", "assay": "CTSL activity test, cell-free system", "type": "biochemical", "conditions": "for inhibition at 100 µM: read-out: inhibition of CTSL"}, "CTSL [2]": {"target": "T1, CTSL", "assay": "Enzyme kinetics of CTSL", "type": "biochemical", "conditions": "for inhibition mechanism: 6.25 µM to 100 µM, both Km and Vmax decreased", "procedure,_shortened": "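A standard-curve conversion factor turned signal into velocity. Values were corrected by subtracting the […] and fitted to Michaelis-Menten. Lineweaver–Burk plots gave the inhibition mechanism. Mean ± SEM.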"}}, "data": [{"smiles": "CC1=CC(=O)c2c(O)cccc2C1=O", "note": "[Plumbagin]", "values": [{"measurement": "IC50", "setting": "CTSL [1]", "result": 31.3, "unit": "µM"}, {"measurement": "inhibition at 100 µM", "setting": "CTSL [1]", "result": "> 90", "unit": "%"}, {"measurement": "inhibition mechanism", "setting": "CTSL [2]", "result": "uncompetitive inhibition mechanism"}, {"measurement": "Vmax", "setting": "CTSL [2]; inhibitor 6.25 μM", "result": "321.7 ± 13.9", "unit": "Rlu/min"}, {"measurement": "Vmax", "setting": "CTSL [2]; inhibitor 12.5 μM", "result": "277.5 ± 15.6", "unit": "Rlu/min"}, {"measurement": "Vmax", "setting": "CTSL [2]; inhibitor 25 μM", "result": "270.5 ± 11.2", "unit": "Rlu/min"}, {"measurement": "Vmax", "setting": "CTSL [2]; inhibitor 50 μM", "result": "216.8 ± 20.5", "unit": "Rlu/min"}, {"measurement": "Vmax", "setting": "CTSL [2]; inhibitor 100 μM", "result": "12.3 ± 2.4", "unit": "Rlu/min"}]}, {"smiles": "CC1(C)CCC2=C(O1)c1ccccc1C(=O)C2=O", "note": "[Beta-Lapachone]", "values": [{"measurement": "IC50", "setting": "CTSL [1]", "result": 9.6, "unit": "µM"}, {"measurement": "inhibition at 100 µM", "setting": "CTSL [1]", "result": "> 90", "unit": "%"}, {"measurement": "inhibition mechanism", "setting": "CTSL [2]", "result": "uncompetitive inhibition mechanism"}, {"measurement": "Vmax", "setting": "CTSL [2]; inhibitor 6.25 μM", "result": "194.8 ± 9.2", "unit": "Rlu/min"}, {"measurement": "Vmax", "setting": "CTSL [2]; inhibitor 12.5 μM", "result": "181.3 ± 32.9", "unit": "Rlu/min"}, {"measurement": "Vmax", "setting": "CTSL [2]; inhibitor 25 μM", "result": "136.9 ± 27.6", "unit": "Rlu/min"}, {"measurement": "Vmax", "setting": "CTSL [2]; inhibitor 50 μM", "result": "103.1 ± 2.2", "unit": "Rlu/min"}, {"measurement": "Vmax", "setting": "CTSL [2]; inhibitor 100 μM", "result": "39.9 ± 0.2", "unit": "Rlu/min"}]}, {"smiles": "COc1cc(O)c(C(=O)/C=C/c2ccccc2)c(OC)c1", "note": "[Flavokawain B]", "values": [{"measurement": "inhibition at 100 µM", "setting": "CTSL [1]", "result": "> 90", "unit": "%"}]}, {"smiles": "Cc1c(O)c(C)c2c(c1O)C(=O)C[C@@H](c1ccc(O)cc1)O2", "note": "[Farrerol]", "values": [{"measurement": "inhibition at 100 µM", "setting": "CTSL [1]", "result": "> 90", "unit": "%"}]}, {"smiles": "O=CCc1ccccc1", "note": "[Phenylacetaldehyde]", "values": [{"measurement": "inhibition at 100 µM", "setting": "CTSL [1]", "result": "> 90", "unit": "%"}]}, {"smiles": "O=C(N[C@H](COC(=O)[C@H](Cc1ccccc1)NC(=O)c1ccccc1)Cc1ccccc1)c1ccccc1", "note": "[Asperphenamate]", "values": [{"measurement": "inhibition at 100 µM", "setting": "CTSL [1]", "result": "> 90", "unit": "%"}]}, {"smiles": "COc1cc(O)cc(O)c1C(=O)/C=C/c1ccccc1", "note": "[(E)-Cardamonin]", "values": [{"measurement": "inhibition at 100 µM", "setting": "CTSL [1]", "result": "> 90", "unit": "%"}]}, {"smiles": "O=C(/C=C/c1ccc(O)cc1)c1c(O)cc(O)cc1O", "note": "[Naringenin chalcone]", "values": [{"measurement": "inhibition at 100 µM", "setting": "CTSL [1]", "result": "> 90", "unit": "%"}]}]}
